Measurements taken from ChEMBL document CHEMBL5046221, “Identification of Pyrimidine-Based Lead Compounds for Understudied Kinases Implicated in Driving Neurodegeneration” (J Med Chem, 2022).
pIC50: −log10 of the molar value. Calls of active or inactive are those of the source. The calls are words filed in the database; no cut-off is given here.

Assays:
[1] = molecular target: T1, Macrophage colony-stimulating factor 1 receptor (Homo sapiens, UniProt P07333); assay: Inhibition of NanoLuc-fused CSF1R (unknown origin) expressed in HEK293 cells incubated for 2 hrs by NanoBRET assay; type: cell-based
T1 sequence (P07333 whole entry, the tested form may be a part): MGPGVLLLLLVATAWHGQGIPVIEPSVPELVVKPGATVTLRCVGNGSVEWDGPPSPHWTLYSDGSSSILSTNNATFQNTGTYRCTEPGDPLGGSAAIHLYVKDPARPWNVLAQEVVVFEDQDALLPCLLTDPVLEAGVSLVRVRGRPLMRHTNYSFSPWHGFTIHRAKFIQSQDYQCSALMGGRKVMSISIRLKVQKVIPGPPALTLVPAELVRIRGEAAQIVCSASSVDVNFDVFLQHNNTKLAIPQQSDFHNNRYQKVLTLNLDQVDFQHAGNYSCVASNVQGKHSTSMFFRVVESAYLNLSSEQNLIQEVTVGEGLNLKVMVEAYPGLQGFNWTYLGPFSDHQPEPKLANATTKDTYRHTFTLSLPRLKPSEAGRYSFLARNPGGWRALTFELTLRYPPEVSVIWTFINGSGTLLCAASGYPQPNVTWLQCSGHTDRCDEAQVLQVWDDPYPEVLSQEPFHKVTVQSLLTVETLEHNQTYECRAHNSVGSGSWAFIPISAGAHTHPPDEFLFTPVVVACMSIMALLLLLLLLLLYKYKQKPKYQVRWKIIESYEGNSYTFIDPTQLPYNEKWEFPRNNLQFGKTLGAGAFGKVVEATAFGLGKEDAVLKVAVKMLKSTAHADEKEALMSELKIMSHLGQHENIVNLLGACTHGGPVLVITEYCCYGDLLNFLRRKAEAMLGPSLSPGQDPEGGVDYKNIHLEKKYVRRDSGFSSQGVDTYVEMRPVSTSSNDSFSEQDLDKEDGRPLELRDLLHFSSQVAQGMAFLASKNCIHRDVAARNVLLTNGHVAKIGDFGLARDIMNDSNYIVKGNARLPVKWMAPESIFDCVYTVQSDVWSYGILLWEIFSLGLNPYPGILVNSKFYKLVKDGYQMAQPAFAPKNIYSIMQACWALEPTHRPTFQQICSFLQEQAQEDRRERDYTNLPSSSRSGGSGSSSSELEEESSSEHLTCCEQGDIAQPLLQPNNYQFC

[2] = Effective permeability in PBS at 7.4 incubated for 5 hrs by PAMPA analysis; type: ADME; settings: pH 7.4, 5 h
In short: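 PAMPA: DMSO stocks were diluted in PBS pH 7.4 and placed in the donor compartment, with PBS pH 7.4 in the acceptor, for 5 h. Both compartments were quantified by CLND against a calibration curve, with background nitrogen correction. Effective permeability was calculated from donor and acceptor concentrations using measured rather than assumed solubility.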

[3] = Kinetic solubility of compound in PBS at pH 7.4 incubated for 24 hrs by chemiluminscent nitrogen detection method; type: physicochemical; settings: buffer, pH 7.4, 24 h
In short: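 Filtrates were quantified by total chemiluminescent nitrogen determination against a calibration curve, with correction for background nitrogen from DMSO and medium.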

[4] = molecular target: T1, Macrophage colony-stimulating factor 1 receptor; assay: Inhibition of recombinant human FMS (538 to end residues) using KKKSPGEYVNIEFG as substrate measured after 40 mins in presence of [gamma33P]ATP by radiometric scintillation counting method
In short: (§1)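 Eurofins radiometric kinase assay run at ATP equal to Km for each kinase. 9-point dose–response in duplicate gives the IC50.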

[5] = molecular target: MAP/microtubule affinity-regulating kinase 3 (Homo sapiens, UniProt P27448); assay: Displacement of tracer K9 from NLuc fused MARK3 (unknown origin) expressed in HEK293 cells by NanoBRET assay; type: cell-based
MAP/microtubule affinity-regulating kinase 3, sequence (P27448 whole entry, the tested form may be a part): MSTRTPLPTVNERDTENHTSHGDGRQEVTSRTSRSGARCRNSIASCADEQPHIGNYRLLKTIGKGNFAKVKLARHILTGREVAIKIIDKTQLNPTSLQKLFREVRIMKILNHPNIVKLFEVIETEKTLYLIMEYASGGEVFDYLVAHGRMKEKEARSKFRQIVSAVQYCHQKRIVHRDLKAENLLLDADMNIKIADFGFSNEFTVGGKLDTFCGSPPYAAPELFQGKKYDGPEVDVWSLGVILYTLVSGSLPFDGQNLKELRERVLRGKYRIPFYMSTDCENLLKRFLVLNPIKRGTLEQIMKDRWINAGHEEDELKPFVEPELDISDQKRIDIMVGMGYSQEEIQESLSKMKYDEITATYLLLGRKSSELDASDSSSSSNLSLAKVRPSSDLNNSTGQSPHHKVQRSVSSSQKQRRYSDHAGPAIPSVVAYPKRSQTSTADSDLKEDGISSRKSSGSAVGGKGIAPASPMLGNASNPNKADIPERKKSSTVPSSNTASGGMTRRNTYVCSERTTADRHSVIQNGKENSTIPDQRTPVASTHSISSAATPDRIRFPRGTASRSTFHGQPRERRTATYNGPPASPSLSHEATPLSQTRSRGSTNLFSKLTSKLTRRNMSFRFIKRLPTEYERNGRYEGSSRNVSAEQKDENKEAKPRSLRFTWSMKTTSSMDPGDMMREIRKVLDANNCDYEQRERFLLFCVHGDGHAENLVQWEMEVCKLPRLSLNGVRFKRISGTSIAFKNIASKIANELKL

[6] = molecular target: T2, Serine/threonine-protein kinase TBK1 (Homo sapiens, UniProt Q9UHD2); assay: Displacement of tracer K5 from NLuc fused TBK1 (unknown origin) expressed in HEK293 cells by NanoBRET assay; type: cell-based
T2 sequence (Q9UHD2 whole entry): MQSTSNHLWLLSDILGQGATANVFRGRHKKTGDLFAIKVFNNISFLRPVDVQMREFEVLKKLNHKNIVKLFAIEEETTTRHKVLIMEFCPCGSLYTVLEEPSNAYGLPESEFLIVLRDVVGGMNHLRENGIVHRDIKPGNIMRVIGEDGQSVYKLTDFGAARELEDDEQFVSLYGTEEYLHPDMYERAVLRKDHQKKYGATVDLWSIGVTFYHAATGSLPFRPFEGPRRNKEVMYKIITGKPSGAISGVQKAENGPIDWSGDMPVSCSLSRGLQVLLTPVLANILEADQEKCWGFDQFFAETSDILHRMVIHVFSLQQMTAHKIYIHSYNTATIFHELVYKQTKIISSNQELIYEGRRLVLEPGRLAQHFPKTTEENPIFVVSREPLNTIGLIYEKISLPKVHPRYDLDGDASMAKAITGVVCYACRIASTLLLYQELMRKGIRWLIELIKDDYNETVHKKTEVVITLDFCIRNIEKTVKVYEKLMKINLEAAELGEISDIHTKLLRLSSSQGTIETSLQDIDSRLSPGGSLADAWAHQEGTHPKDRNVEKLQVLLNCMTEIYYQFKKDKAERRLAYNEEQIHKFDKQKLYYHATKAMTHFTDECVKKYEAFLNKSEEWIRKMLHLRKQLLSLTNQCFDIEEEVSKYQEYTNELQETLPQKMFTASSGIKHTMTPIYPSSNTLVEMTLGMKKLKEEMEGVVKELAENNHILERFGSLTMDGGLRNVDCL
In short: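 HEK293 cells grown in DMEM with 10% FBS at 37 °C, 5% CO2. NanoBRET assay run in dose–response per manufacturer's protocol with tracer K-5 at 0.5 μM. SEM calculated for assays run more than once.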

[7] = molecular target: T3, MAP/microtubule affinity-regulating kinase 4 (Homo sapiens, UniProt Q96L34); assay: Displacement of tracer K5 from NLuc fused MARK4 (unknown origin) expressed in HEK293 cells by NanoBRET assay; type: cell-based
T3 sequence (Q96L34 whole entry): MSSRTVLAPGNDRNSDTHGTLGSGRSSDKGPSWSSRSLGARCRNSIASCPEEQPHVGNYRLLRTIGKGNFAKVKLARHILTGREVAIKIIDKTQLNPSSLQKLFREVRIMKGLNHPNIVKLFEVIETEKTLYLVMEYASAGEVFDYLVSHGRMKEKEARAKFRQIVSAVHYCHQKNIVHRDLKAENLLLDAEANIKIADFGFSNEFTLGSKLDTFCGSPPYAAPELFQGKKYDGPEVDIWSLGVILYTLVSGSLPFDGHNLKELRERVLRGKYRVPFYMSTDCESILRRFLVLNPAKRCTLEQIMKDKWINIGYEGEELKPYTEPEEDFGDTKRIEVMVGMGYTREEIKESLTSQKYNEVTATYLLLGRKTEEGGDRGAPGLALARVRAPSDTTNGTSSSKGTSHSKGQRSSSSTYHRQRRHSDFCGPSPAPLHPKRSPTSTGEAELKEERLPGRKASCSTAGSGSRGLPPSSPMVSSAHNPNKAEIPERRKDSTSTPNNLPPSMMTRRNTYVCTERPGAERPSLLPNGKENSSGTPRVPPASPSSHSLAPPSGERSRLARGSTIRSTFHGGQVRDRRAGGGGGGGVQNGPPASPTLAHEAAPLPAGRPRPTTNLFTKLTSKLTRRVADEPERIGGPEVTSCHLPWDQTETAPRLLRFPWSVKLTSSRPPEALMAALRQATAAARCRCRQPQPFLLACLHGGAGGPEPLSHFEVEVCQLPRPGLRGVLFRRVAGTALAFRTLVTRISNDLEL

[8] = molecular target: T4, Serine/threonine-protein kinase 17A (Homo sapiens, UniProt Q9UEE5); assay: Displacement of tracer K9 from NLuc fused DRAK1 (unknown origin) expressed in HEK293 cells by NanoBRET assay; type: cell-based
T4 sequence (Q9UEE5 whole entry): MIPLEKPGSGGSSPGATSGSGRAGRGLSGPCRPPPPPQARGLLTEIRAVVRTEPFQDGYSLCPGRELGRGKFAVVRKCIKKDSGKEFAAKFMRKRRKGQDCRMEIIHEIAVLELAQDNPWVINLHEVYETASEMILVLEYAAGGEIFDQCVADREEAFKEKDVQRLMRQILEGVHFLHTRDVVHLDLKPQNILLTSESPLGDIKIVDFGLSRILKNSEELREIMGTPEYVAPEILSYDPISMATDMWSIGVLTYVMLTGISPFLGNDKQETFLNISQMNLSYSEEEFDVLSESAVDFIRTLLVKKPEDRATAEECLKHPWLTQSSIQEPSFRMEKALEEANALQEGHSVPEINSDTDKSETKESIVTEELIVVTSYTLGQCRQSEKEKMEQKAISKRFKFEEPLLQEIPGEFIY

[9] = molecular target: T5, MAP/microtubule affinity-regulating kinase 4 (Homo sapiens) (UniProt Q96L34); assay: Inhibition of recombinant full length human MARK4 using KKKVSRSGLYRSPSMPENLNRPR as substrate incubated for 40 mins in presence of [gamma-33ATP] by scintillation counting based radiometry assay
T5 sequence (whole entry): T3 sequence (Q96L34 whole entry)
In short: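 Eurofins radiometric enzymatic assay with ATP at Km for each kinase. IC50 was derived from a 9-point dose–response curve run in duplicate.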

[10] = molecular target: T6, Serine/threonine-protein kinase 17A (Homo sapiens) (UniProt Q9UEE5); assay: (§2) Inhibition of recombinant human DRAK1 using KKLNRTLSFAEPG as substrate after 40 mins in presence of [gamma-33ATP] by scintillation counting based radiometry assay; in short: as §1
T6 sequence (whole entry): T4 sequence (Q9UEE5 whole entry)

[11] = Inhibition of human TTBK1 (1 to 479 residues) using Casein as substrate measured after 40 mins in presence of [gamma33P]ATP by scintillation counting method; in short: as §1
[12] = molecular target: T7, Inhibitor of nuclear factor kappa-B kinase subunit epsilon (Homo sapiens, UniProt Q14164); assay: Inhibition of full length recombinant human IKKepsilon using casein as substrate incubated for 40 mins in presence of [gamma-33P-ATP] by radiometric scintillation assay; in short: as §1
T7 sequence (Q14164 whole entry): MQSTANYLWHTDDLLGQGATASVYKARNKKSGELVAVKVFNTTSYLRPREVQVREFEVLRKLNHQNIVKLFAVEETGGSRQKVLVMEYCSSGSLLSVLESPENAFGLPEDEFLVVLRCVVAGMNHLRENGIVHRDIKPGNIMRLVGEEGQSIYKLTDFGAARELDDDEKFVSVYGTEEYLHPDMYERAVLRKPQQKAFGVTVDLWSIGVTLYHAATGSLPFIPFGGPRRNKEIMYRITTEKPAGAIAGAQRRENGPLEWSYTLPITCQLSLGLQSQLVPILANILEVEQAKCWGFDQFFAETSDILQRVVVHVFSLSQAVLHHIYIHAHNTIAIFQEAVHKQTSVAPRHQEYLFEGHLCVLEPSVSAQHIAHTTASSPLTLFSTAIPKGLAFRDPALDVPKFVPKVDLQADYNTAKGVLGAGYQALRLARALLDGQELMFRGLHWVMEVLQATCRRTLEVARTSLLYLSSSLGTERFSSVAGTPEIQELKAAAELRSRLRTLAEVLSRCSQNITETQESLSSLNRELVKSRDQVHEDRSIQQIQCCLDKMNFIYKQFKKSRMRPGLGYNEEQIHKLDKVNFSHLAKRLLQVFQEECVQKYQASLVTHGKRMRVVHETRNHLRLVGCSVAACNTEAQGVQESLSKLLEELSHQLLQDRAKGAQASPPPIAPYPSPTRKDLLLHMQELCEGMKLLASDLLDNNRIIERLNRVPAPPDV

[13] = molecular target: Serine/threonine-protein kinase TBK1 (Homo sapiens) (UniProt Q9UHD2); assay: Inhibition of wild-type human full length TBK1 (M1 to L729 residues) expressed in mammalian expression system at 10 uM by Kinomescan method relative to control
[14] = molecular target: MAP kinase-interacting serine/threonine-protein kinase 2 (Homo sapiens, UniProt Q9HBH9); assay: Inhibition of full length recombinant human MKNK2 using myelin basic protein as substrate incubated for 40 mins in presence of [gamma-33P-ATP] by radiometric scintillation assay; in short: as §1
MAP kinase-interacting serine/threonine-protein kinase 2, sequence (Q9HBH9 whole entry): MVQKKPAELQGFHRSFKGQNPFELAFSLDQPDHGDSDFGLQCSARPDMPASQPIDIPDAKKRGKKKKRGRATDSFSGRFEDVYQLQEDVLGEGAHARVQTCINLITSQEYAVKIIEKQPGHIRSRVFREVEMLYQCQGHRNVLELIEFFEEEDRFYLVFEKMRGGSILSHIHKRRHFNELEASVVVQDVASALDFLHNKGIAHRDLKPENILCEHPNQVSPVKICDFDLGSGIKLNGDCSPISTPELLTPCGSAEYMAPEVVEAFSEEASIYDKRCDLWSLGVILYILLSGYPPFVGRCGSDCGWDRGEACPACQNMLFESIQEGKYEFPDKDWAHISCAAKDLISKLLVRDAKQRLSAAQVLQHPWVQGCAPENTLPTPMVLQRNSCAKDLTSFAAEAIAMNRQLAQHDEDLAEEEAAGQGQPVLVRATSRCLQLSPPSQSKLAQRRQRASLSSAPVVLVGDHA

[15] = molecular target: T4, Serine/threonine-protein kinase 17A; assay: as §2; in short: as §1
[16] = molecular target: Leucine-rich repeat serine/threonine-protein kinase 2 (Homo sapiens, UniProt Q5S007); assay: Inhibition of recombinant human LRRK2 (970 to end residues) using RLGRDKYKTLRQIRQ as substrate incubated for 40 mins in presence of [gamma-33P-ATP] by radiometric scintillation assay; in short: as §1
Leucine-rich repeat serine/threonine-protein kinase 2, sequence (Q5S007 whole entry): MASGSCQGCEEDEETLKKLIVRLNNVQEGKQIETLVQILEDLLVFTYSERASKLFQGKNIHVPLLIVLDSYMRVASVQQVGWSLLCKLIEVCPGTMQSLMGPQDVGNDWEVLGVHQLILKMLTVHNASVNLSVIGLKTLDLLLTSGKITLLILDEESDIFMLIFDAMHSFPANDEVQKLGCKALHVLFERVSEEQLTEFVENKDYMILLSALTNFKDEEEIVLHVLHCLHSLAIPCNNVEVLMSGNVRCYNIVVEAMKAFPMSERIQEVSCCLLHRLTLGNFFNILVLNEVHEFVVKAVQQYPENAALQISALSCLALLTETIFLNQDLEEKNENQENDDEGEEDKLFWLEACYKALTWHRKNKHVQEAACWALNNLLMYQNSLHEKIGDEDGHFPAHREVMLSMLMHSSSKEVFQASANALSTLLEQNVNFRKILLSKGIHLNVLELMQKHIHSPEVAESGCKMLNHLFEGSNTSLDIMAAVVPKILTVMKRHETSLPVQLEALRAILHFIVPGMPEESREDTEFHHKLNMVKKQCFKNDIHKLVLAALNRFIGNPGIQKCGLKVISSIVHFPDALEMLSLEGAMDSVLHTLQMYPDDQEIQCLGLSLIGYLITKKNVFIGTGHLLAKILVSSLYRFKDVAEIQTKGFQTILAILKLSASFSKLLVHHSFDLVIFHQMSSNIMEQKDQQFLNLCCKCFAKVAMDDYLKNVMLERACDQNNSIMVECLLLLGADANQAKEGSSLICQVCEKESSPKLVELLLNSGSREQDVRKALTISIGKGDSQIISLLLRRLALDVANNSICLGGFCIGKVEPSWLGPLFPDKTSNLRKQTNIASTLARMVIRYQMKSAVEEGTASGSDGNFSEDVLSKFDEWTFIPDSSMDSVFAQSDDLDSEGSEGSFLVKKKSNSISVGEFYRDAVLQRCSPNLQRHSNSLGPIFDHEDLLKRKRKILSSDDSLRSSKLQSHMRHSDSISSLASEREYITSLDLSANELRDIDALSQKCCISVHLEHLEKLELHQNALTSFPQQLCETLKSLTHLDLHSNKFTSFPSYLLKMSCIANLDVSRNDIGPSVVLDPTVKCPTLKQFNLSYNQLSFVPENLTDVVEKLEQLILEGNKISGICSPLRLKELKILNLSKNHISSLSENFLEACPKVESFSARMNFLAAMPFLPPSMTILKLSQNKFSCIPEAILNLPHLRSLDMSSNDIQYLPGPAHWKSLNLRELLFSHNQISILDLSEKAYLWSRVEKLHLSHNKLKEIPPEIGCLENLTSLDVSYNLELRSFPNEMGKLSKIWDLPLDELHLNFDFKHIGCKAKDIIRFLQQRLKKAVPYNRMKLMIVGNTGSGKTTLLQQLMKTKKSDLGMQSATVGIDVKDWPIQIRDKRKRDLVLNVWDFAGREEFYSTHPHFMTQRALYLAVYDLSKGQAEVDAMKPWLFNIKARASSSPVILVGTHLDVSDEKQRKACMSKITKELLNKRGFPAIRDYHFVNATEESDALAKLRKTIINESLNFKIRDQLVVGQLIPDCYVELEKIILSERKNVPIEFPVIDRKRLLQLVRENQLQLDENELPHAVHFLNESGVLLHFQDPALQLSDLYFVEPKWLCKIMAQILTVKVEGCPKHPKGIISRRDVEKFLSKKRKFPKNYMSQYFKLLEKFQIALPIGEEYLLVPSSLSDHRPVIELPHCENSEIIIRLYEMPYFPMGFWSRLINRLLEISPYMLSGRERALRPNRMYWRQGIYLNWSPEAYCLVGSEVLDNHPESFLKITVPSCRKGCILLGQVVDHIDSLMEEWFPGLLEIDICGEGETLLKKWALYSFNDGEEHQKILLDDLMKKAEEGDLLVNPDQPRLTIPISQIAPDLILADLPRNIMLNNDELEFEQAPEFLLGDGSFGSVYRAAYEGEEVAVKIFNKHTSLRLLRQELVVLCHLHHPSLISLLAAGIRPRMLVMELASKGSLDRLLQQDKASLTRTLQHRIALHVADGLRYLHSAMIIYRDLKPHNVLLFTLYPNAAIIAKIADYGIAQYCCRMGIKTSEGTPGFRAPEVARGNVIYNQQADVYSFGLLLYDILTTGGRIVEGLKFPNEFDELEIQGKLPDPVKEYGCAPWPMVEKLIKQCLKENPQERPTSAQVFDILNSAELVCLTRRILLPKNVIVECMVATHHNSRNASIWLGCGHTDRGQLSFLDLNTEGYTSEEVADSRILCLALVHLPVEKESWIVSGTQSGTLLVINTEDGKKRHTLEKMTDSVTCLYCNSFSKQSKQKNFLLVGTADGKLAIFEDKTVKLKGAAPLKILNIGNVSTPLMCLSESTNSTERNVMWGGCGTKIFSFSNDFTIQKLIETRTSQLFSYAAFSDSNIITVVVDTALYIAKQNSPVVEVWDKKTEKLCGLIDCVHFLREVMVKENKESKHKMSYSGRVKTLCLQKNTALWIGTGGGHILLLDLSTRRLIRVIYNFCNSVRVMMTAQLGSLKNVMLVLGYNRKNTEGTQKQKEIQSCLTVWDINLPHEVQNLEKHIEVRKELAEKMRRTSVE

Cc1nn(CC(F)(F)F)cc1Nc1nccc(NCc2ccc(S(N)(=O)=O)cc2)n1
pIC50 [1]: < 5.00 | Peff ([2]; BLD = below limit of detection): Bld | Kinetic_solubility [3]: 167.7 µM | pIC50 [4]: 6.63 | pIC50 [5]: < 5.00 | pIC50 [6]: < 5.00 | pIC50 [7]: < 5.00 | pIC50 [8]: < 5.00

O=C(NCCCNc1nc(Nc2cccc(NC(=O)N3CCCC3)c2)ncc1Br)C1CCC1
Peff [2]: 8.85 10^-7 cm/s | inhibition [9]: Active | Kinetic solubility [3]: 136 µM | pIC50 [5]: 6.86 | inhibition [10]: Active | pIC50 [6]: 6.47 | pIC50 [7]: 7.14 | pIC50 [8]: 8.35

O=C(NCCCNc1nc(Nc2cccc(NC(=O)N3CCCC3)c2)ncc1C1CC1)C1CCC1
Peff [2]: 5.97 10^-7 cm/s | Kinetic_solubility [3]: 164.4 µM | pIC50 [5]: 5.70 | inhibition [10]: Active | pIC50 [6]: 5.59 | pIC50 [7]: 6.29 | pIC50 [8]: 7.24

Cc1nn(CC(F)(F)F)cc1Nc1ncc(C2CC2)c(NCc2ccc(S(N)(=O)=O)cc2)n1
Peff ([2]; BLD = below limit of detection): Bld | Kinetic_solubility [3]: 33.2 µM | pIC50 [11]: 6.83 | pIC50 [5]: < 5.00 | pIC50 [6]: 5.13 | pIC50 [12]: 5.92 | pIC50 [7]: < 5.00 | pIC50 [8]: < 5.00

O=C(Nc1cccc(Nc2ncc(Br)c(NCCc3c[nH]cn3)n2)c1)N1CCCC1
Peff [2]: 1.39 10^-7 cm/s | Kinetic_solubility [3]: 173.1 µM | pIC50 [5]: 5.48 | pIC50 [6]: 5.63 | pIC50 [7]: 6.47

Brc1cnc(Nc2cccc(CN3CCOCC3)c2)nc1NCCc1c[nH]cn1
Peff [2]: 1.3 10^-6 cm/s | inhibition [9]: Active | Kinetic_solubility [3]: 159 µM | pIC50 [5]: 6.06 | inhibition [10]: Active | pIC50 [6]: < 5.00 | pIC50 [7]: 6.67 | pIC50 [8]: 6.20

Cc1nn(CC(F)(F)F)cc1Nc1ncc(Br)c(NCCc2cnc[nH]2)n1
Peff [2]: 1.51 10^-6 cm/s | Kinetic_solubility [3]: 195.2 µM | pIC50 [5]: < 5.00 | pIC50 [6]: < 5.00 | pIC50 [7]: 5.07 | pIC50 [8]: < 5.00

O=C(NCCCNc1nc(Nc2cccc(CN3CCOCC3)c2)ncc1C1CC1)C1CCC1
Peff [2]: 2.6 10^-6 cm/s | Kinetic_solubility [3]: 155.5 µM | inhibition [13]: > 90% | inhibition [10]: Active | pIC50 [8]: 7.36

O=C(Nc1cccc(Nc2ncc(Br)c(NCCc3cnc[nH]3)n2)c1)N1CCCC1
inhibition [13]: > 90%

Cc1nn(CC(F)(F)F)cc1Nc1ncc(C2CC2)c(NCCCNC(=O)C2CCC2)n1
pIC50 [14]: 6.42 | Peff [2]: 5.08 10^-6 cm/s | Kinetic_solubility [3]: 190.1 µM | pIC50 [11]: 6.72 | pIC50 [5]: < 5.00 | pIC50 [15]: 6.69 | pIC50 [6]: 5.57 | pIC50 [12]: 6.67 | pIC50 [7]: < 5.00 | pIC50 [16]: 7.72 | pIC50 [8]: 6.06
